Data on 32 compounds can be found in ChEMBL document CHEMBL5316288, “Synthetic Strategies for Improving Solubility: Optimization of Novel Pyrazolo[1,5-a]pyrimidine CFTR Activator That Ameliorates Dry Eye Disease” (J Med Chem, 2023).

Series [1] deals with T1, Cystic fibrosis transmembrane conductance regulator (Homo sapiens, UniProt P13569). Nature of the series: Activation of human wild-type CFTR stably expressed in CHO-K1 cells co-expressing halide sensors YFP-H148Q/I152L assessed as CFTR-mediated iodide influx incubated for 10 mins by YFP fluorescence quenching assay. The format is cell-based.
Target sequence in this assay (P13569 whole entry): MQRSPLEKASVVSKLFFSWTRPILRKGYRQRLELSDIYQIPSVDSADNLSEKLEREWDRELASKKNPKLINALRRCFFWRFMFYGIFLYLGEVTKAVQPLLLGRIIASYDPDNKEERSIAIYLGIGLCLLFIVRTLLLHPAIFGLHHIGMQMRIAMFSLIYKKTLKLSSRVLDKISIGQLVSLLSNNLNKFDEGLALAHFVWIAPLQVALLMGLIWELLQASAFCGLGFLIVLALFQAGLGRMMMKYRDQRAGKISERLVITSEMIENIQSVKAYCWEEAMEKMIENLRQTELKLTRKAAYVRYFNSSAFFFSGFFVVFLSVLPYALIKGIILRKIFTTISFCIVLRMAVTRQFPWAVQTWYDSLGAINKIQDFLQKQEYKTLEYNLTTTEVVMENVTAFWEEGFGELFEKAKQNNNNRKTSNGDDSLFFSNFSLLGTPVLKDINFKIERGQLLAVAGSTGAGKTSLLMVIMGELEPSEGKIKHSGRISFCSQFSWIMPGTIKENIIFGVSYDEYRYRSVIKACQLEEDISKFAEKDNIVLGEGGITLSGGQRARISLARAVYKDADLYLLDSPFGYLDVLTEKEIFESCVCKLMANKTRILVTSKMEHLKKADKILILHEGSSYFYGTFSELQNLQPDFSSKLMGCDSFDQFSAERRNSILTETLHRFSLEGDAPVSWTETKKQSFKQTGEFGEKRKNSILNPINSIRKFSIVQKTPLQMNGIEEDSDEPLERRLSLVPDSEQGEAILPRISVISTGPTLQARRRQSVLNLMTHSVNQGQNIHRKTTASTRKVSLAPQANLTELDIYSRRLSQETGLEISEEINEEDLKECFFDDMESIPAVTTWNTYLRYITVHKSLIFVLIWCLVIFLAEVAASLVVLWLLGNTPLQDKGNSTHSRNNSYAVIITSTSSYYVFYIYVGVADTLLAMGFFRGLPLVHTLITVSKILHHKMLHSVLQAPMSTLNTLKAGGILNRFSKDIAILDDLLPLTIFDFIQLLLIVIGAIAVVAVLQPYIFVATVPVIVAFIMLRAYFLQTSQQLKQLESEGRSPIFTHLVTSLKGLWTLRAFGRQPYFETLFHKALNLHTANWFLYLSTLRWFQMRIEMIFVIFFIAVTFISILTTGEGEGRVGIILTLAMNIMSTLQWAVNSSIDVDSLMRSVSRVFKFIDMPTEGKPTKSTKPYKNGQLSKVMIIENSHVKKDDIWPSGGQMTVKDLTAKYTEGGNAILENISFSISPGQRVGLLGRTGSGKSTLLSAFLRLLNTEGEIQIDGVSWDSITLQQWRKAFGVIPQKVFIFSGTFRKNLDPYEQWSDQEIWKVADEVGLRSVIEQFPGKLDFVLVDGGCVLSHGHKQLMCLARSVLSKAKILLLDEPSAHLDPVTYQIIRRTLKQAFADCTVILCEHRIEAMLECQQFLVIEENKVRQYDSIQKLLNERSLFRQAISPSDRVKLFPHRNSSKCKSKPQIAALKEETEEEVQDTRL
Series [2] in a line: Solubility of compound in PBS at 7.5 at 0.5 mg/ml incubated for 90 mins by LC-MS/MS analysis. The format is physicochemical. Summed up: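 Thermodynamic solubility: compound at 0.5 mg/mL in isotonic phosphate-buffered saline, pH 7.5, vortexed for 90 min. The solution was then filtered sequentially through 0.45, 1.2 and 5.0 μm filters. Concentration was measured by LC-MS/MS against a ≥6-point internal-standard calibration curve (weighted 1/x linear or quadratic) and back-calculated.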

For series [3], the target named is T1, Cystic fibrosis transmembrane conductance regulator. Put plainly: Activation of human wild-type CFTR stably expressed in rat FRT cells assessed as increase in apical membrane chloride current incubated for 20 mins by patch-clamp assay. The format is cell-based. A general note: In patch-clamp work, channel activity is measured electrically.
Target sequence in this assay (P13569 whole entry): as above
Series [4] is filed under the species Mus musculus. Nature of the series: Effect on tear secretion in C57BL/6J mouse assessed as increase in tear volume at 1 to 72 uM,TOP and measured upto 6 hrs by phenol red thread test. The format is functional. Particulars: dose 1-72 µM. Summed up: (§1)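 Normal female C57BL/6J mice received 2.5 μL eye drops in both eyes, held for 30 s. Vehicle was 5% polyoxyl 35 castor oil in sodium phosphate buffer. Tear volume was read by phenol red thread placed 15 s in the lateral canthus, wet length by caliper. Readings were taken at 0 h (baseline) and at 1, 3 and 6 h post-dose; n = 6.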

For series [5], the species on record is Mus musculus. Put plainly: Effect on tear secretion in C57BL/6J mouse assessed as maximum tear volume at 1 to 72 uM,TOP and measured after 3 hr by phenol red thread test. The series is classed as functional. The conditions noted are these: dose 1-72 µM. Summed up:
as §1

The species entered for series [6] is Mus musculus. Put plainly: Amelioration ocular surface damage in scopolamine-induced dry eye in C57BL/6J mouse model assessed as recovery of tear volume at 0.3 %,TOP 3 times day for 10 days by phenol red thread test. The series is classed as functional, organism-based. The conditions noted are these: time 10.0 day. The method, boiled down: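 In scopolamine-induced dry eye mice (0.5 mg/0.1 mL s.c. three times daily, 14 days), drops were given three times daily for 10 days. Scopolamine continued for the first 8 days. Tear volume was read with phenol red thread placed 15 s in the lateral canthus, wet length by caliper. Readings were taken before induction, after induction and after 10 days of drops; n = 5.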

For series [7], the species on record is Mus musculus. Put plainly: Amelioration ocular surface damage in scopolamine-induced dry eye in C57BL/6J mouse model assessed as decrease in IL-17 mRNA expression level in conjunctiva at 0.3 %,TOP 3 times day for 10 days by RT-PCR analysis. The series is classed as functional, organism-based. Particulars: time 10.0 day. Summed up:
(§2)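 Dry eye was induced with scopolamine hydrobromide 0.5 mg/0.1 mL given subcutaneously three times daily for 14 days. Eye drops were then applied to both eyes three times daily for 10 days, with scopolamine continued for the first 8 treatment days. The vehicle was 5% polyoxyl 35 castor oil in sodium phosphate buffer. Corneal and conjunctival IL-17 mRNA was measured by real-time PCR; mean ± S.E., n = 5.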

Series [8] is filed under the species Mus musculus. Nature of the series: Amelioration ocular surface damage in scopolamine-induced dry eye in C57BL/6J mouse model assessed as decrease in TNF-alpha mRNA expression level in conjunctiva at 0.3 %,TOP 3 times day for 10 days by RT-PCR analysis. The format is functional, organism-based. Particulars: time 10.0 day. The method, boiled down: (§3)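 Dry eye was induced by subcutaneous scopolamine hydrobromide 0.5 mg/0.1 mL three times daily for 14 days. Eye drops (vehicle, 0.3% diquafosol or test agent) followed three times daily for 10 days, with scopolamine continued for the first 8 days. Cornea and conjunctiva mRNA for MMP-2 and TNF-α was quantified by real-time PCR; n = 5.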

The species named for series [9] is Mus musculus. Put plainly: Amelioration ocular surface damage in scopolamine-induced dry eye in C57BL/6J mouse model assessed as decrease in MMP-2 mRNA expression level in conjunctiva at 0.3 %,TOP 3 times day for 10 days by RT-PCR analysis. The format is functional, organism-based. Particulars: time 10.0 day. Summed up:
as §3

The species entered for series [10] is Mus musculus. Nature of the series: Amelioration ocular surface damage in scopolamine-induced dry eye in C57BL/6J mouse model assessed as decrease in IL-17 mRNA expression level in cornea at 0.3 %,TOP 3 times day for 10 days by RT-PCR analysis. The series is classed as functional, organism-based. The conditions noted are these: time 10.0 day. Summed up:
as §2

The species named for series [11] is Mus musculus. Nature of the series: Amelioration ocular surface damage in scopolamine-induced dry eye in C57BL/6J mouse model assessed as decrease in TNF-alpha mRNA expression level in cornea at 0.3 %,TOP 3 times day for 10 days by RT-PCR analysis. The format is functional, organism-based. Particulars: time 10.0 day. The method, boiled down:
as §3

The species named for series [12] is Mus musculus. Put plainly: Amelioration ocular surface damage in scopolamine-induced dry eye in C57BL/6J mouse model assessed as decrease in MMP-2 mRNA expression level in cornea at 0.3 %,TOP 3 times day for 10 days by RT-PCR analysis. The series is classed as functional, organism-based. Particulars: time 10.0 day. Summed up: as §3
The target of series [13] is T1, Cystic fibrosis transmembrane conductance regulator. Nature of the series: Activation of human CFTR expressed in CHO-K1 cells assessed as increase in intracellular cAMP level at 10 uM incubated for 10 mins in presence of IBMX by Immunoassay. The series is classed as cell-based. The conditions noted are these: filed as activator. For orientation: Changes in cAMP serve as a functional read-out for many G protein-coupled receptors.
Target sequence in this assay (P13569 whole entry, looked up): as the sequence (P13569 whole entry) above

The target is the same in series [14]. Nature of the series: Activation of human wild-type CFTR stably expressed in CHO-K1 cells assessed as increase in chloride current at holding potential 0 mV at 30 uM by whole-cell patch-clamp assay. The conditions noted are these: filed as activator.
Target sequence in this assay (P13569 whole entry, looked up): as the sequence (P13569 whole entry) above

The pEC50 is the negative decadic logarithm of the EC50, by convention in mol/L. Usually solubility (thermodynamic) stands for the concentration in solution at equilibrium with solid.

pEC50: −log10 of the molar value. Converted amounts (≈) assume the structure as drawn. The source made the active and inactive calls. The calls are words filed in the database; no cut-off is given here.

As for `COc1ccc(-c2ccnc3cc(C(=O)Nc4ccc(C(=O)O)cc4)nn23)cc1OC`, the pEC50 in series [1] was 6.51. Moreover, the solubility (thermodynamic) at 1.5 h in series [2] (PBS, pH 7.5) turned out to be 5.21 µM (≈ 2.18 µg/mL). With `COc1ccc(-c2ccnc3cc(C(=O)N4CCN(C5CC5)CC4)nn23)cc1OC`, the pEC50 in [1] is 5.85. Turning to `COc1ccc(-c2ccnc3cc(C(=O)Nc4ccc(N5CCOCC5)cc4)nn23)cc1OC`, the pEC50 in [1] is 8.15. With `COc1ccc(-c2ccnc3cc(C(=O)N[C@H]4CC[C@@H](C(=O)OC)CC4)nn23)cc1OC`, the thermodynamic solubility at 1.5 h in series [2] (PBS, pH 7.5) was found to be 7.55 µM (≈ 3.31 µg/mL). As for `CCOc1ccc(NC(=O)c2cc3nccc(-c4ccc(OC)c(OC)c4)n3n2)cc1`, the pEC50 is 6.47 in series [3] and 7.74 in series [1]. The Activity entry in the series listed under Mus musculus [4] is “Dose-Dependent Effect”. Moreover, the outcome in the series filed under Mus musculus [5] was Active. For `COC(=O)c1ccc(CNC(=O)c2cc3nccc(-c4ccc(OC)c(OC)c4)n3n2)cc1`, the pEC50 in series [1] is 6.33.

As for `COc1ccc(-c2ccnc3cc(C(=O)Nc4ccc(C(=O)NCCN)cc4)nn23)cc1OC`, the pEC50 in [1] was 4.80. The same measure, in the same setting: as for `COc1ccc(-c2ccnc3cc(C(=O)N4CCN(C)CC4)nn23)cc1OC`, the figure is 5.09; as for `COc1ccc(-c2ccnc3cc(C(=O)N4CCN(C(=O)OC(C)(C)C)CC4)nn23)cc1OC`, 6.57. As for `COc1ccc(-c2ccnc3cc(C(=O)Nc4ccccc4)nn23)cc1OC`, the pEC50 in series [1] was 7.19. Further, the thermodynamic solubility at 1.5 h in [2] (buffer, pH 7.5, 1.5 h) came to 0.059 µM (≈ 0.0221 µg/mL).

For `COC(=O)C12CC(NC(=O)c3cc4nccc(-c5ccc(OC)c(OC)c5)n4n3)(C1)C2`, the pEC50 in series [1] was 6.51. In addition, in [2] (PBS, pH 7.5), the solubility (thermodynamic) at 1.5 h was determined as 1.42 µM (≈ 0.599 µg/mL). Regarding `COc1ccc(-c2ccnc3cc(C(=O)Nc4ccc(C(=O)N5CCN(C(=O)OC(C)(C)C)CC5)cc4)nn23)cc1OC`, in series [1], the pEC50 is 7.77. Take `O=c1ccn(C2O[C@H](COP(=O)(O)OP(=O)(O)OP(=O)(O)OP(=O)(O)OC[C@H]3O[C@@H](n4ccc(=O)[nH]c4=O)[C@H](O)[C@@H]3O)[C@@H](O)[C@H]2O)c(=O)[nH]1` (some centres undefined): the outcome in the series listed under Mus musculus [6], in the series filed under Mus musculus [7], in the series filed under Mus musculus [8], in the series listed under Mus musculus [9], in the series listed under Mus musculus [10] and in the series filed under Mus musculus [11] was Active. Further, the result in the series listed under Mus musculus [12] was Active.

As for `COc1ccc(-c2ccnc3cc(C(=O)Nc4ccc(OCCN5CCOCC5)cc4)nn23)cc1OC`, the pEC50 in [1] was 8.22. In the case of `COc1ccc(-c2ccnc3cc(C(=O)NCc4ccc(N5CCOCC5)cc4)nn23)cc1OC`, the pEC50 in series [1] is 6.15. On the same count and under the same terms, as for `COc1ccc(-c2ccnc3cc(C(=O)N4CCN(c5ccccc5)CC4)nn23)cc1OC`, the figure is 6.08. For the compound `COc1ccc(-c2ccnc3cc(C(=O)N4CCN(C(=O)c5ccccc5)C(C)(C)C4)nn23)cc1OC`, the pEC50 in series [1] is 6.70. This compound had a solubility (thermodynamic) at 1.5 h in series [2] (PBS, pH 7.5) of 1.82 µM (≈ 0.907 µg/mL). Consider `COC(=O)c1ccc(NC(=O)c2cc3nccc(-c4ccc(OC)c(OC)c4)n3n2)c(Cl)c1`, for which, in series [1], the pEC50 was 5.57. The same measure, in the same setting: as for `COC(=O)c1ccc(NC(=O)c2cc3nccc(-c4ccc(OC)c(OC)c4)n3n2)cc1`, the figure is 7.85.

As for `COc1ccc(-c2ccnc3cc(C(=O)N4CC[C@@H](NC(=O)OC(C)(C)C)C4)nn23)cc1OC`, the pEC50 in series [1] is 6.43. In the case of `COc1ccc(-c2ccnc3cc(C(=O)N4CCN(Cc5ccccc5)CC4)nn23)cc1OC`, in series [1], the pEC50 was 6.14. Consider `COc1ccc(-c2ccnc3cc(C(=O)N4CCN(C(C)C)CC4)nn23)cc1OC`, for which, in series [1], the pEC50 is 5.22. `COc1ccc(-c2ccnc3cc(C(=O)N4CCN(C(=O)c5ccccc5)[C@H](C)C4)nn23)cc1OC`: in series [2] (PBS, pH 7.5), the solubility (thermodynamic) at 1.5 h stood at 159 µM (≈ 77 µg/mL). On to `COc1ccc(-c2ccnc3cc(C(=O)N4CC(NC(=O)OC(C)(C)C)C4)nn23)cc1OC`, for which, in series [1], the pEC50 was 6.15. Still for that read-out and setting: next, `COc1ccc(-c2ccnc3cc(C(=O)N4CCNCC4)nn23)cc1OC`: 4.77. As for `COc1ccc(-c2ccnc3cc(C(=O)Nc4ccc(C(=O)O)cc4F)nn23)cc1OC`, in [1], the pEC50 is 7.38. Besides, the solubility (thermodynamic) at 1.5 h in series [2] (PBS, pH 7.5) was found to be 0.341 µM (≈ 0.149 µg/mL). Taken in the same sequence, the figures for `COc1ccc(-c2ccnc3cc(C(=O)N4CCN(C(=O)c5ccccc5)CC4)nn23)cc1OC` were 6.96 and 10.1 µM (≈ 4.74 µg/mL).

Regarding `COc1ccc(-c2ccnc3cc(C(=O)N4CCN(C(=O)C5CC5)CC4)nn23)cc1OC`, the pEC50 in series [1] was 5.77. As for `COc1ccc(-c2ccnc3cc(C(=O)N[C@H]4CC[C@H](C(=O)OC)CC4)nn23)cc1OC`, the solubility (thermodynamic) at 1.5 h in series [2] (PBS, pH 7.5) is 1.39 µM (≈ 0.611 µg/mL). Regarding `C=C[C@@]1(C)CC(=O)[C@]2(O)[C@@]3(C)[C@@H](O)CCC(C)(C)[C@@H]3[C@H](O)[C@H](OC(C)=O)[C@@]2(C)O1`, the result in series [13] and in series [14] was Active. As to `COc1ccc(-c2ccnc3cc(C(=O)Nc4ccc(C(=O)N5CCN(C)CC5)cc4)nn23)cc1OC.Cl`, in series [1], the pEC50 was 6.54. The solubility (thermodynamic) at 1.5 h in series [2] (PBS, pH 7.5) was found to be 237 µM. On to `COc1ccc(-c2ccnc3cc(C(=O)NC4CCCCC4)nn23)cc1OC`, for which the pEC50 in series [1] is 6.89.
